Reference: ChEMBL document CHEMBL4699573, “Design, Synthesis, and Pharmacological Evaluation of Analogues Derived from the PLEV Tetrapeptide as Protein-Protein Interaction Modulators of Voltage-Gated Sodium Channel 1.6” (J Med Chem, 2020)
The source made the active and inactive calls. The rule behind the calls is not given here. Residues, ends and D or L forms follow the SMILES beside them. *: point of attachment. Adamantane1carbonyl = O=C(C12CC3CC(CC(C3)C1)C2)*; OtBu = CC(C)(C)O*

Columns and labels:
HEK293 [1] = experiment: Modulation of recombinant human FGF141b (1 to 252 residues)-recombinant human Nav1.6 C-terminal tail (1763 to 1976 residues) protein-protein interaction expressed in HEK293 cells assessed as relative luminescence value at 50 uM measured at 2 mins interval for 20 mins by split-luciferase complementation assay relative to control; type: cell-based; conditions: filed as modulator, time min 2-20
Method in brief: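 Double-stable HEK293 line expressing CLuc-FGF14 and CD4-Nav1.6-C-tail-NLuc, kept on G418 and puromycin. Cells seeded for 24 h, then given compound for 1 h in serum-free, phenol red-free DMEM/F12 with a final 0.5% DMSO: 50 μM for screening, 0.25–100 μM over eight concentrations for dose-response; n = 4. D-luciferin added and read every 2 min for 20 min at 37 °C. Peak luminescence expressed as percent of per-plate DMSO mean (n = 32). IC50 from four-parameter nonlinear fit. At least 3 experiments.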

HEK293 [2] = experiment: Inhibition of full-length Photinus pyralis luciferase transfected in HEK293 cells at 25 uM incubated for 1 hrs by split-luciferase complementation assay; type: cell-based
Method in brief: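 HEK293 cells transfected with full-length Photinus pyralis luciferase, then treated 1 h with 25 μM compound (n = 4) or 0.5% DMSO (n = 32). Luminescence read after D-luciferin addition, as in the LCA, normalized to per-plate DMSO controls. One-way ANOVA with Dunnett's test.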

[3] = target: T1, Sodium channel protein type 8 subunit alpha (Homo sapiens, UniProt Q9UQD0); experiment: Binding affinity to human recombinant Nav1.6 C-terminal domain expressed in Escherichia coli BL21 assessed as dissociation constant by SPR analysis
Method in brief: (§1)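 Biacore T100 runs with FGF14 (17,896 RU) or Nav1.6 C-tail (6,800 RU) amine-coupled on CM5 at pH 5.5. Compounds at 0.195–200 μM in PBS, 0.005% Tween-20, 2% DMSO; 50 μL/min at 25 °C. 120 s association, 150 s dissociation, DMSO calibration, blank subtraction. Rates from a Langmuir 1:1 fit; KD averages the kinetic and steady-state values. At least duplicate experiments.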
Target sequence in this assay (Q9UQD0 whole entry, the tested form may be a part): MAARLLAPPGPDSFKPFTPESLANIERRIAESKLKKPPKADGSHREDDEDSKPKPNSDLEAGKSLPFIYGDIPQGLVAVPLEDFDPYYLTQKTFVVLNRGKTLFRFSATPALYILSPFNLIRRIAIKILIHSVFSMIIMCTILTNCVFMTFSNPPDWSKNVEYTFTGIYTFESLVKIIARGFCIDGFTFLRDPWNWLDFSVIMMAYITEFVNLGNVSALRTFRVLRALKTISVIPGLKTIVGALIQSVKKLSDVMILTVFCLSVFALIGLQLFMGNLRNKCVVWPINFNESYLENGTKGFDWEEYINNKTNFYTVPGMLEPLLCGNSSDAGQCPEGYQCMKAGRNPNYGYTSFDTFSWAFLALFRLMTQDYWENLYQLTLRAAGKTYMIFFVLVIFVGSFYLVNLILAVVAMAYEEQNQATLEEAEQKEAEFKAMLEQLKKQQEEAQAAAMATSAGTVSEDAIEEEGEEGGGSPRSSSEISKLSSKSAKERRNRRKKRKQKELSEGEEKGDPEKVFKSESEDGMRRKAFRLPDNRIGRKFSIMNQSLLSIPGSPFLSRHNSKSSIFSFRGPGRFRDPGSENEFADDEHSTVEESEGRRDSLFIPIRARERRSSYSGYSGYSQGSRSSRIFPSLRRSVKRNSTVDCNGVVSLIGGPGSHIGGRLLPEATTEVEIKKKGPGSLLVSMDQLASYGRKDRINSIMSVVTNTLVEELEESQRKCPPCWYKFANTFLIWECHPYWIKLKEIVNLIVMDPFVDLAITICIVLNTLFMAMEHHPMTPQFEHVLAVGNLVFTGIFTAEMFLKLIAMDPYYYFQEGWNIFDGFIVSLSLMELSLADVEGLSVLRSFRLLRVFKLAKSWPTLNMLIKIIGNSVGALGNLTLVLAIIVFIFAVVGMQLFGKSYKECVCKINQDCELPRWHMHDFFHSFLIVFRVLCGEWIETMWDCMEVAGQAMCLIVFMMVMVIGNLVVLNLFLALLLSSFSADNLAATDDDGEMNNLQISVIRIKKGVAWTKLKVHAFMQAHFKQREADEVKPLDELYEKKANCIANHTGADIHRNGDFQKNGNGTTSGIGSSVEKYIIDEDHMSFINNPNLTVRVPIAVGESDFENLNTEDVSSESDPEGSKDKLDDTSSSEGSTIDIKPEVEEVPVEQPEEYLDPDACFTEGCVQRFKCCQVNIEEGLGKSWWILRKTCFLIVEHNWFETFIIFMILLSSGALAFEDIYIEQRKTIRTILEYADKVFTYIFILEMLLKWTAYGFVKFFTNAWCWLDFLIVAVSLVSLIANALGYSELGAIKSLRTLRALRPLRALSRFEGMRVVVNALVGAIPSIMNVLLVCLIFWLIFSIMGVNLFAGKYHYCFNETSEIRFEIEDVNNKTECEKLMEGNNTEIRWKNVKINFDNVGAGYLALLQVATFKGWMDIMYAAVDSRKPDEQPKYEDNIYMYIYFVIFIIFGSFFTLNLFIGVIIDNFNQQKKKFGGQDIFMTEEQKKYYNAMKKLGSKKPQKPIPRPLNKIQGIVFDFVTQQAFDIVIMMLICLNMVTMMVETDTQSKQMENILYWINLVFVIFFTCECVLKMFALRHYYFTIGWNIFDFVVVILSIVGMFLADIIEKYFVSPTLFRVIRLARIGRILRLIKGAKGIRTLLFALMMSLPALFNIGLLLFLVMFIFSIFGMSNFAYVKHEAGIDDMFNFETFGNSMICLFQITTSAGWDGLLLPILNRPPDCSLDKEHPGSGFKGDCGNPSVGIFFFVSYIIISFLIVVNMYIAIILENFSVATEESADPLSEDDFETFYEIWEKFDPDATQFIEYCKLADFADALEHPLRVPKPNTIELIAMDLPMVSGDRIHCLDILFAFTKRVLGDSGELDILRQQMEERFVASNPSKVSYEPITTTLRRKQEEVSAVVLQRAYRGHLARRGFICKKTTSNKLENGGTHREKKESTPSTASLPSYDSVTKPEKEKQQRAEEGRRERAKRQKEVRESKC

[4] = target: T2, Fibroblast growth factor 14 (Homo sapiens) (UniProt Q92915); experiment: Binding affinity to human recombinant FGF14 expressed in Escherichia coli BL21 assessed as dissociation rate constant by SPR analysis; conditions: filed as modulator; method in brief: as §1
T2 sequence (whole entry): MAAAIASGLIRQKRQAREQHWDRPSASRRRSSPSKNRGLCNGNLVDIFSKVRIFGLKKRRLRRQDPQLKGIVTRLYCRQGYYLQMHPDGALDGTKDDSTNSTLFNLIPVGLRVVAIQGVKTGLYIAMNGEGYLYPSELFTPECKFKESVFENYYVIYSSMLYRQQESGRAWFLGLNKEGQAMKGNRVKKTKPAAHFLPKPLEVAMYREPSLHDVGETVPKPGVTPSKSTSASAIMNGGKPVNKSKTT

[5] = target: T1, Sodium channel protein type 8 subunit alpha; experiment: Binding affinity to human recombinant Nav1.6 C-terminal domain expressed in Escherichia coli BL21 assessed as association rate constant by SPR analysis; conditions: filed as modulator; method in brief: as §1
Target sequence in this assay (Q9UQD0 whole entry, looked up, the tested form may be a part): as the sequence (Q9UQD0 whole entry, the tested form may be a part) above

[6] = target: T1, Sodium channel protein type 8 subunit alpha; experiment: Binding affinity to human recombinant Nav1.6 C-terminal domain expressed in Escherichia coli BL21 assessed as dissociation rate constant by SPR analysis; conditions: filed as modulator; method in brief: as §1
Target sequence in this assay (Q9UQD0 whole entry, looked up, the tested form may be a part): as the sequence (Q9UQD0 whole entry, the tested form may be a part) above

[7] = target: T3, Fibroblast growth factor 14/SCN8A (Homo sapiens) (UniProt Q9UQD0+Q92915); experiment: Modulation of human recombinant FGF14-Nav1.6 C-terminal domain expressed in Escherichia coli BL21 (DE3) protein-protein interaction assessed as association rate constant by SPR analysis (reference value: 2.18X10^4 +/- 1.6X10^2 /M/s); conditions: filed as modulator
T3 sequence (Q9UQD0 whole entry, looked up, one chain of several, the tested form may be a part): as the sequence (Q9UQD0 whole entry, the tested form may be a part) above
Method in brief: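 FGF14 at 15.6–1500 nM, premixed with 10 μM compound or DMSO, flowed over CM5-bound Nav1.6 C-terminal tail (934 RU). Final 2.1% DMSO, 25 °C, 50 μL/min, 120 s association and 150 s dissociation. Blank-subtracted sensorgrams fitted to a Langmuir 1:1 model.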

[8] = target: T1, Sodium channel protein type 8 subunit alpha; experiment: Modulation of recombinant human Nav1.6 C-terminal tail (1763 to 1976 residues) expressed in HEK293 cells assessed as peak current density at 10 uM incubated for 30 mins by whole cell patch clamp electrophysiology assay (reference value: -50.1 +/- 3.1 pA/pF); type: cell-based; conditions: filed as modulator
Method in brief: (§2)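 Stable HEK-Nav1.6 cells without FGF14, incubated at least 30 min in extracellular solution (mM: 140 NaCl, 3 KCl, 1 MgCl2, 1 CaCl2, 10 HEPES, 10 glucose, pH 7.3) with compound (10 or 30 μM) or 0.1% DMSO. Whole-cell recording with Cs-methanesulfonate/EGTA/NaCl/HEPES pipette solution, 70–80% compensation. Steps −100 to +60 mV; tau measured at −10 mV. Student's t-test.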
Target sequence in this assay (Q9UQD0 whole entry, looked up, the tested form may be a part): as the sequence (Q9UQD0 whole entry, the tested form may be a part) above

[9] = target: T1, Sodium channel protein type 8 subunit alpha; experiment: Modulation of recombinant human Nav1.6 C-terminal tail (1763 to 1976 residues) expressed in HEK293 cells assessed as change in time constant of fast inactivation at 10 uM incubated for 30 mins by whole cell patch clamp electrophysiology assay (reference value: 1.22 +/- 0.07 ms); type: cell-based; conditions: filed as modulator; method in brief: as §2
Target sequence in this assay (Q9UQD0 whole entry, looked up, the tested form may be a part): as the sequence (Q9UQD0 whole entry, the tested form may be a part) above

[10] = target: T1, Sodium channel protein type 8 subunit alpha; experiment: Modulation of recombinant human Nav1.6 C-terminal tail (1763 to 1976 residues) expressed in HEK293 cells assessed as half activation voltage at 10 uM incubated for 30 mins by whole cell patch clamp electrophysiology assay (reference value: -25.4 +/- 1 mV); type: cell-based; method in brief: as §2
Target sequence in this assay (Q9UQD0 whole entry, looked up, the tested form may be a part): as the sequence (Q9UQD0 whole entry, the tested form may be a part) above

[11] = target: T1, Sodium channel protein type 8 subunit alpha; experiment: Modulation of recombinant human Nav1.6 C-terminal tail (1763 to 1976 residues) expressed in HEK293 cells assessed as long-term inactivation at depolarization cycle 2 at 10 uM incubated for 30 mins by whole cell patch clamp electrophysiology assay (reference value: 0.84 +/- 0.03); type: cell-based; conditions: filed as modulator
Target sequence in this assay (Q9UQD0 whole entry, looked up, the tested form may be a part): as the sequence (Q9UQD0 whole entry, the tested form may be a part) above

[12] = target: T1, Sodium channel protein type 8 subunit alpha; experiment: Modulation of recombinant human Nav1.6 C-terminal tail (1763 to 1976 residues) expressed in HEK293 cells assessed as long-term inactivation at depolarization cycle 3 at 10 uM incubated for 30 mins by whole cell patch clamp electrophysiology assay (reference value: 0.76 +/- 0.05); type: cell-based; conditions: filed as modulator
[13] = target: T1, Sodium channel protein type 8 subunit alpha; experiment: (§3) Modulation of recombinant human Nav1.6 C-terminal tail (1763 to 1976 residues) expressed in HEK293 cells assessed as long-term inactivation at depolarization cycle 4 at 10 uM incubated for 30 mins by whole cell patch clamp electrophysiology assay (reference value: 0.75 +/- 0.05); type: cell-based; conditions: filed as modulator
[14] = target: T3, Fibroblast growth factor 14/SCN8A (Homo sapiens); experiment: Modulation of recombinant human Nav1.6 C-terminal tail (1763 to 1976 residues)-FGF14 (64 to 252 residues) protein-protein interaction expressed in HEK293 cells assessed as change in time constant of inactivation at 10 uM incubated for 30 mins by cell patch clamp electrophysiology assay (reference value: 1.58 +/- 0.18 ms); type: cell-based; conditions: filed as modulator
Method in brief: (§4)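 HEK-Nav1.6 cells transiently transfected with FGF14 using Lipofectamine 2000, then exposed at least 30 min to 10 μM compound or 0.1% DMSO in the pH 7.3 HEPES extracellular solution. Whole-cell patch clamp with Cs-methanesulfonate internal solution, 70–80% capacitance and series-resistance compensation. Test steps from −100 to +60 mV. Student's t-test used.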

[15] = target: T3, Fibroblast growth factor 14/SCN8A (Homo sapiens); experiment: Modulation of recombinant human Nav1.6 C-terminal tail (1763 to 1976 residues)-FGF14 (64 to 252 residues) protein-protein interaction expressed in HEK293 cells assessed as steady state half inactivation voltage at 10 uM incubated for 30 mins by whole cell patch clamp electrophysiology assay (reference value: -55.1 +/- 2 mV); type: cell-based; method in brief: as §4
[16] = target: T3, Fibroblast growth factor 14/SCN8A (Homo sapiens); experiment: as §3, with “residues) -FGF14 (64 to 252 residues) protein-protein interaction” for “residues)”, “by” for “by whole”, “0.98” for “0.75”, “0.06)” for “0.05)”; type: cell-based; conditions: filed as modulator

Compound: COC(=O)[C@@H](NC(=O)[C@H](CCC(=O)OC(C)(C)C)NC(=O)[C@H](CC(C)C)NC(=O)[C@@H]1CCCN1C(=O)C12CC3CC(CC(C3)C1)C2)C(C)C (Adamantane1carbonyl-PLE(OtBu)V-OMe)
- Activity (HEK293 [1]): 4.7%
- inhibition (HEK293 [2]): inactive
- Kd [3]: 16.4 µM
- K [4]: 9.33 10^-3/s
- K [5]: 6.23 10^4/M/s
- K [6]: 3.57 10^-3/s
- K [7]: 5.88 10^6/M/s
- Activity [8]: -25.8 pA/pF
- K [9]: 1.45 ms
- Activity [10]: -16.9 mV
- Activity [11]: 0.87
- Activity [12]: 0.76
- Activity [13]: 0.7
- K [14]: 1 ms
- Activity [15]: -65.6 mV
- Activity [16]: 0.75
